Measurements reported in ChEMBL document CHEMBL5696442, “Discovery of type II inhibitors of TGFβ-activated kinase 1 (TAK1) and mitogen-activated protein kinase kinase kinase kinase 2 (MAP4K2)” (J Med Chem, 2015).

How the values were obtained:
Assay type in all cases: cell-based
[1] = target: T1, Mitogen-activated protein kinase kinase kinase 3 (Homo sapiens) (UniProt Q99759); test: Inhibition of MAP3K3 Lys1 labeling site in human A-375 cells at 0.5 uM by KiNativ Profiling analysis relative to control
T1 sequence (whole entry): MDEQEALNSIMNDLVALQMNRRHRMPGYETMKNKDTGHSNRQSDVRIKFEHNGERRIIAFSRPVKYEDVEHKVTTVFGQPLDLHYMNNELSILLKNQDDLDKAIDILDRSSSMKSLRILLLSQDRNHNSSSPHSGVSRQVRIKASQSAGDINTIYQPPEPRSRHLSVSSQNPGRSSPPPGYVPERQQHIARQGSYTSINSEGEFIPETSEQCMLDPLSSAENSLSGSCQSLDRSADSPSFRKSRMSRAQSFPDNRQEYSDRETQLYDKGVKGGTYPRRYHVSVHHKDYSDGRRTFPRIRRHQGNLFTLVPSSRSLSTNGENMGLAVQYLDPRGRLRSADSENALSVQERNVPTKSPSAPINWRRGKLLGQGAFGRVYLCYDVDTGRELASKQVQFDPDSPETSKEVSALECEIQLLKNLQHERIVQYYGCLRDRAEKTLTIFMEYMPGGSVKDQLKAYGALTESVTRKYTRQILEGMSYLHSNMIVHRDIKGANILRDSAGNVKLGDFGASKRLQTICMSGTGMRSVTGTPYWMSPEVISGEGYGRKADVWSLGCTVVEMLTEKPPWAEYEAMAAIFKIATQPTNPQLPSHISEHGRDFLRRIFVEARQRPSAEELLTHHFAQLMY

[2] = target: T2, Aurora kinase C (Homo sapiens) (UniProt Q9UQB9); test: Inhibition of AurC ATP Loop labeling site in human A-375 cells at 5 uM by KiNativ Profiling analysis relative to control
T2 sequence (whole entry): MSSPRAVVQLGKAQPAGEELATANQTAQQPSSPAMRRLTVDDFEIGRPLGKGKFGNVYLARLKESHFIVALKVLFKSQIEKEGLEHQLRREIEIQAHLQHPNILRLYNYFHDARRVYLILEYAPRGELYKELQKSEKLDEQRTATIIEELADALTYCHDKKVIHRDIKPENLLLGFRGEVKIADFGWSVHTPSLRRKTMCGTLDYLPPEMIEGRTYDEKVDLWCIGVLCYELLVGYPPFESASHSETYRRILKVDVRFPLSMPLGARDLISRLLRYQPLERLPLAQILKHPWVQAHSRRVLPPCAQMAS
Method in brief: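 Live A375 melanoma cells were treated with compound at 5 or 0.5 μM, then lysed. The lysates were labeled with a lysine-reactive ATP or ADP-biotin probe. Kinase protection from probe labeling was measured by KiNativ.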

[3] = target: DNA-PK/Ku70/Ku85 (Homo sapiens) (UniProt P78527+P12956+P13010); test: Inhibition of DNAPK ATP labeling site harbouring EHPFLVKGGEDLR in human A-375 cells at 0.5 uM by KiNativ Profiling analysis relative to control
Method in brief: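 Live A375 melanoma cells were treated with compound at 0.5 or 5 μM, then lysed. Lysates were labeled with a lysine-reactive ATP or ADP-biotin probe. The read-out was protection of each kinase probe-labeling site from labeling, relative to control.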

[4] = target: RAC-beta serine/threonine-protein kinase (Homo sapiens) (UniProt P31751); test: Inhibition of AKT2 ATP Loop labeling site in human A-375 cells at 0.05 uM by KiNativ Profiling analysis relative to control
[5] = target: Tyrosine-protein kinase Fer (Homo sapiens, UniProt P16591); test: Inhibition of FER Lys1 labeling site harbouring DKTSVAVKTCKEDLPQELK in human A-375 cells at 0.5 uM by KiNativ Profiling analysis relative to control
[6] = target: T3, Serine/threonine-protein kinase TAO2 (Homo sapiens) (UniProt Q9UL54); test: Inhibition of TAO2 Lys2 labeling site in human A-375 cells at 5 uM by KiNativ Profiling analysis relative to control
T3 sequence (whole entry): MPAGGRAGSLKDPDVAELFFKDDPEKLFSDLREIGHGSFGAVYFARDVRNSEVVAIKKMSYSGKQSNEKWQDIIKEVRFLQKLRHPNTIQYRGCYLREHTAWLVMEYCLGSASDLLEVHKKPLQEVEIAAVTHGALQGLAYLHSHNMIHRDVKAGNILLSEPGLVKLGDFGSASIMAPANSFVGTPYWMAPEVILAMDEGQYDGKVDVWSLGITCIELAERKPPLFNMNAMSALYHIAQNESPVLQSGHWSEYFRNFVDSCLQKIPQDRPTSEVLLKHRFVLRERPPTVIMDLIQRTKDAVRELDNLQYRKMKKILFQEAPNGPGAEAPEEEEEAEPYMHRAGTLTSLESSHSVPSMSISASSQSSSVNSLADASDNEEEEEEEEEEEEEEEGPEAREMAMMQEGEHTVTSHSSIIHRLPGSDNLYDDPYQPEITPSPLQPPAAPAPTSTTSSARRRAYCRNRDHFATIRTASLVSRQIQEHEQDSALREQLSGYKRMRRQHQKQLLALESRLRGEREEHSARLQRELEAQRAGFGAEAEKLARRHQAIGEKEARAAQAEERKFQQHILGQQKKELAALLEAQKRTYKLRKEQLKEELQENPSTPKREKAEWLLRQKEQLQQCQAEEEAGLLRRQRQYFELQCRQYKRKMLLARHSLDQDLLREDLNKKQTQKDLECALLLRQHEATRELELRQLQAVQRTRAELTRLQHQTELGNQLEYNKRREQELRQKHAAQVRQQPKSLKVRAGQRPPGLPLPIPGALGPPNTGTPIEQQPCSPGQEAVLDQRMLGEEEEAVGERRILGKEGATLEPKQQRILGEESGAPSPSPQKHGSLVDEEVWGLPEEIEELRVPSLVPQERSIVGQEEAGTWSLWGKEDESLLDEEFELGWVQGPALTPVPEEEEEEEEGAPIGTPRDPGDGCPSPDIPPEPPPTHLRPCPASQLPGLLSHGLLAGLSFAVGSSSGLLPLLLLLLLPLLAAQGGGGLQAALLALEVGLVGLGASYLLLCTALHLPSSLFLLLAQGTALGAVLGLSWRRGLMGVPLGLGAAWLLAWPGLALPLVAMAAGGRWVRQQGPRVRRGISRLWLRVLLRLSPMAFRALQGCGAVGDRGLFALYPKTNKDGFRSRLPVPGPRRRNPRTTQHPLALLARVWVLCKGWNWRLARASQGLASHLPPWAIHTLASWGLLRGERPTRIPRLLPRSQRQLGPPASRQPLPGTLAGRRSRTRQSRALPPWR

Chain of RAC-beta serine/threonine-protein kinase (Homo sapiens) (P31751 whole entry): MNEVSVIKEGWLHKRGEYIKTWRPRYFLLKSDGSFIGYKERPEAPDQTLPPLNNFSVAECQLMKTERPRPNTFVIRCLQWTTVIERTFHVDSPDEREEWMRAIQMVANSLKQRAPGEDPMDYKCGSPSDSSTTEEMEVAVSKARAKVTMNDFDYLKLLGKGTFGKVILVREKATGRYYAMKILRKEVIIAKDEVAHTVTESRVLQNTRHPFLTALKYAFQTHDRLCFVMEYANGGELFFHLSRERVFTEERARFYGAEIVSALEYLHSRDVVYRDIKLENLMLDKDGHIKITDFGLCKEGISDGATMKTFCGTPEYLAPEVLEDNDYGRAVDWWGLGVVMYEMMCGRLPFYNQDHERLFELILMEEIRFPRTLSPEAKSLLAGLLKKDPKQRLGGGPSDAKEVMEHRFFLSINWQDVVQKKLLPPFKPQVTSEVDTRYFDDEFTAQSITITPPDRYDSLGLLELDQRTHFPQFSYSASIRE
Chain of Tyrosine-protein kinase Fer (P16591 whole entry, looked up): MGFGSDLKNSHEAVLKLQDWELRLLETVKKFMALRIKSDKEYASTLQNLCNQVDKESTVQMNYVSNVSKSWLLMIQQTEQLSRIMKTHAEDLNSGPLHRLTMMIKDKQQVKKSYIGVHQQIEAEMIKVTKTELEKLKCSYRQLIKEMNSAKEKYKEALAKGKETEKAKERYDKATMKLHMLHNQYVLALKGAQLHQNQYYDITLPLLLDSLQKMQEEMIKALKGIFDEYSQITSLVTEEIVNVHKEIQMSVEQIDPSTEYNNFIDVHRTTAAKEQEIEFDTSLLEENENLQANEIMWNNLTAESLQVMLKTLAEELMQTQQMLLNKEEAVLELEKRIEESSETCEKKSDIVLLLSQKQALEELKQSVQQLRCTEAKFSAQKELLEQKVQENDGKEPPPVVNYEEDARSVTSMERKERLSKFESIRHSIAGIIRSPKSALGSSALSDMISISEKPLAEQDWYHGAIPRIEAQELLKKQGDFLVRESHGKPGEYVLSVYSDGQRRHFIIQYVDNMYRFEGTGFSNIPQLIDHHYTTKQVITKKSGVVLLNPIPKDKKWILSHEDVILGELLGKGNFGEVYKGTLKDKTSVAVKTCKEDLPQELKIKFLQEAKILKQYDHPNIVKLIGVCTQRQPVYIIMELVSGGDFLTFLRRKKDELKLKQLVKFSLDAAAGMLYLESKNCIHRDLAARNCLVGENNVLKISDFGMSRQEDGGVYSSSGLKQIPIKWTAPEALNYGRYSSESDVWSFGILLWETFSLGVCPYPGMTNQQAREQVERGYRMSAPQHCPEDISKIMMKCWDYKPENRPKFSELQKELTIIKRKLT

**Q.** Which results are given for CCN1CCN(Cc2ccc(NC(=O)c3ccc(C)c(/C=C/c4cnc5[nH]ccc5c4OC)c3)cc2C(F)(F)F)CC1?
**A.** inhibition [1]: 33.4%; inhibition [2]: 48.5%; inhibition [3]: 13.8%; inhibition [4]: 20.9%; inhibition [5]: 30%; inhibition [6]: 82.2%

**Q.** For CCN1CCN(Cc2ccc(NC(=O)c3ccc(C)c(Oc4ccnc5[nH]ccc45)c3)cc2C(F)(F)F)CC1, which inhibition [1] is on record?
**A.** 42%

**Q.** What about the inhibition [2] of the same molecule?
**A.** 31.4%

**Q.** What about the inhibition [3] of the same molecule?
**A.** 3.2%

**Q.** What about the inhibition [4] of the same molecule?
**A.** -3.9%

**Q.** And the inhibition [5]?
**A.** 87%

**Q.** And the inhibition [6]?
**A.** 82.5%
